Measurements taken from ChEMBL document CHEMBL4334433, “BIM-46174 fragments as potential ligands of G proteins” (Medchemcomm, 2019).
The source made the active and inactive calls. No cut-off for these calls is given here.

Tests used:
Assay type in all cases: cell-based
[1] = tested on: HEK293; assay: Cytotoxicity against human HEK293 cells assessed as reduction in cell viability at 100 uM incubated for 22 hrs by CellTiter-BlueTM cell viability assay; details: hek293, 22 h
Outline: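 HEK293 cells were seeded at 25,000 per well on poly-D-lysine and grown overnight, then exposed to compound for 22 h. CellTiter-Blue reagent was added for a further 2 h, and resorufin fluorescence was read at excitation 560 nm and emission 590 nm.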

[2] = target: T1, Guanine nucleotide-binding protein G(q) subunit alpha (Homo sapiens) (UniProt P50148); assay: Inhibition of Galpha-q in human HEK293 cells assessed as reduction in CCh-induced IP1 accumulation at 100 uM preincubated for 2 hrs followed by CCh stimulation and measured after 35 mins by time resolved fluorescence assay
T1 sequence (whole entry): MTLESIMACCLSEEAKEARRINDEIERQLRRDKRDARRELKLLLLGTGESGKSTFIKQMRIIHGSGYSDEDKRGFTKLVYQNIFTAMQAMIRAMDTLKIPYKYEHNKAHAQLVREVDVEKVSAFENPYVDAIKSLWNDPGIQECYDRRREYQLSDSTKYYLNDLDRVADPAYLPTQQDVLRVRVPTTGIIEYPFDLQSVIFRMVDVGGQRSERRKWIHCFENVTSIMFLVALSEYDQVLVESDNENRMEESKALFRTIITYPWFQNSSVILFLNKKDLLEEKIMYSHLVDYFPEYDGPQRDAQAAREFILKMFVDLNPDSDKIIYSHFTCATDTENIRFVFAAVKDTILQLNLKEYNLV
Outline: (§1)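 HEK293 wt cells were grown in DMEM with 10% FBS and penicillin/streptomycin at 37 °C and 5% CO2. Cells were plated at 60,000 per well and pre-incubated 15 min at 37 °C. Compound was added in stimulation buffer for 2 h at 37 °C, followed by buffer containing 100 µM carbachol (concentration in the added buffer) for 35 min. IP1 was read by HTRF (620/665 nm ratio).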

[3] = target: T1, Guanine nucleotide-binding protein G(q) subunit alpha (Homo sapiens); assay: Inhibition of Galpha-q in human HEK293 cells harbouring PL3alpha mutant assessed as reduction in CCh-induced IP1 accumulation preincubated for 2 hrs followed by CCh stimulation and measured after 35 mins by time resolved fluorescence assay
[4] = target: T1, Guanine nucleotide-binding protein G(q) subunit alpha (Homo sapiens); assay: Inhibition of Galpha-q in human HEK293 cells assessed as reduction in CCh-induced IP1 accumulation preincubated for 2 hrs followed by CCh stimulation and measured after 35 mins by time resolved fluorescence assay; outline: as §1

| SMILES | inhibition [2] | inhibition [3] | inhibition [4] | Activity [1] |
| --- | --- | --- | --- | --- |
| O=C1Cn2cc(-c3ccccc3)nc2[C@H](CC2CCCCC2)N1 | inactive | – | – | Non-Toxic |
| O=C1Cn2cc(-c3ccccc3)nc2CCN1 | inactive | – | – | Non-Toxic |
| O=C1CCn2cc(-c3ccccc3)nc2[C@H](CC2CCCCC2)N1 | inactive | – | – | Non-Toxic |
| N[C@@H](CS)C(=O)N1CCn2cc(-c3ccccc3)nc2[C@@H]1CC1CCCCC1 | Active | – | – | Toxic |
| O=C1CCn2cc(-c3ccccc3)nc2CN1 | inactive | Active | Dose-dependent effect | Non-Toxic |

The next lines start with results.

| inhibition [2] | inhibition [3] | inhibition [4] | SMILES | Activity [1] |
| --- | --- | --- | --- | --- |
| inactive | – | – | O=C1Cn2cc(-c3ccccc3)nc2[C@H](CC2CCCCC2)CN1 | Non-Toxic |
| inactive | Active | Dose-dependent effect | O=C1Cn2cc(-c3ccccc3)nc2CN1 | Non-Toxic |
| inactive | – | – | N[C@@H](CS)C(=O)N1CCNC(=O)[C@@H]1CC1CCCCC1 | Non-Toxic |
| inactive | – | – | N[C@@H](CS)C(=O)N1CCNC(=O)C1 | Non-Toxic |
